Measured values taken from ChEMBL document CHEMBL1124250, “9-Benzyl-6-(dimethylamino)-9H-purines with antirhinovirus activity” (J Med Chem, 1988).

Tests used:
rhinovirus A1B [1] = experiment: In vitro activity against Rhinovirus type 1B by plaque inhibition assay.; format: functional, organism-based, Enterovirus; details: Rhinovirus A
Enterovirus [2] = experiment: Inhibitory concentration measured against Rhinovirus serotype 4; format: functional, organism-based
Enterovirus [3] = experiment: Inhibitory concentration measured against Rhinovirus serotype 3; format: functional, organism-based
Enterovirus [4] = experiment: Percent inhibition of plaque formation of Rhinovirus serotype 14 was measured at 2.5 uM of the compound; format: functional
Enterovirus [5] = experiment: Inhibitory concentration measured against Rhinovirus serotype 8; format: functional, organism-based
Enterovirus [6] = experiment: Inhibitory concentration measured against Rhinovirus serotype 1A; format: functional, organism-based
Enterovirus [7] = experiment: Percent inhibition of plaque formation of Rhinovirus serotype 31 was measured at 2.5 uM of the compound; format: functional
Enterovirus [8] = experiment: Inhibitory concentration measured against Rhinovirus serotype 2; format: functional, organism-based
Enterovirus [9] = experiment: Inhibitory concentration measured against Rhinovirus serotype 9; format: functional, organism-based
Enterovirus [10] = experiment: Inhibitory concentration measured against Rhinovirus serotype 30; format: functional, organism-based
Enterovirus [11] = experiment: Inhibitory concentration measured against Rhinovirus serotype 19; format: functional, organism-based
Enterovirus [12] = experiment: Percent inhibition of plaque formation of Rhinovirus serotype 13 was measured at 5 uM of the compound; format: functional
Enterovirus [13] = experiment: Percent inhibition of plaque formation of Rhinovirus serotype 29 was measured at 2.5 uM of the compound; format: functional
Enterovirus [14] = experiment: Percent inhibition of plaque formation of Rhinovirus serotype 18 was measured at 5 uM of the compound; format: functional
Enterovirus [15] = experiment: Inhibitory concentration measured against Rhinovirus serotype 1B; format: functional, organism-based
Enterovirus [16] = experiment: Percent inhibition of plaque formation of Rhinovirus serotype 15 was measured at 2.5 uM of the compound; format: functional
Enterovirus [17] = experiment: Inhibitory concentration measured against Rhinovirus serotype 5; format: functional, organism-based
Enterovirus [18] = experiment: Inhibitory concentration measured against Rhinovirus serotype 12; format: functional, organism-based
Enterovirus [19] = experiment: Inhibitory concentration measured against Rhinovirus serotype 21; format: functional, organism-based
Enterovirus [20] = experiment: Inhibitory concentration measured against Rhinovirus serotype 18; format: functional, organism-based
Enterovirus [21] = experiment: Inhibitory concentration measured against Rhinovirus serotype 13; format: functional, organism-based
Enterovirus [22] = experiment: Inhibitory concentration measured against Rhinovirus serotype 29; format: functional, organism-based
Enterovirus [23] = experiment: Inhibitory concentration measured against Rhinovirus serotype 14; format: functional, organism-based
Enterovirus [24] = experiment: Inhibitory concentration measured against Rhinovirus serotype 15; format: functional, organism-based
Enterovirus [25] = experiment: Inhibitory concentration measured against Rhinovirus serotype 16; format: functional, organism-based
Enterovirus [26] = experiment: Inhibitory concentration measured against Rhinovirus serotype 31; format: functional, organism-based
rhinovirus A1B [27] = experiment: In vitro activity against rhinovirus type 1B was determined by plaque inhibition assay; Inactive at 50 ug/disk, T=Toxic; format: functional, organism-based, Enterovirus
Procedure, shortened: (§1)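 Rhinovirus 1B plaque inhibition run on M-HeLa cell monolayers, with compound applied on disks at 50 µg/disk. Compounds active or slightly active at this level went on to a plaque reduction assay for the 50% inhibitory concentration.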

rhinovirus A1B [28] = experiment: In vitro activity against rhinovirus type 1B was determined by plaque inhibition assay; - = Inactive at 50 ug/disk; format: functional, organism-based, Enterovirus; procedure, shortened: as §1
Enterovirus [29] = experiment: Percent inhibition of plaque formation of Rhinovirus serotype 18 was measured at 4 uM of the compound; format: functional
Enterovirus [30] = experiment: Percent inhibition of plaque formation of Rhinovirus serotype 8 was measured at 4 uM of the compound; format: functional

Work on `CC(C)S(=O)(=O)n1c(N)nc2ccc(/C(=N/O)c3ccccc3)cc21` [ENVIROXIME] yielded an IC50 (rhinovirus A1B [1]) of 0.04 µM.

`CN(C)c1nc(Cl)nc2c1ncn2Cc1ccc(N)cc1` showed an IC50 (rhinovirus A1B [1]) of 0.3 µM.

`CN(C)c1ncnc2c1ncn2Cc1ccc(Cl)cc1` showed an IC50 (rhinovirus A1B [1]) of over 25 µM.

Work on `CN(C)c1nc(Cl)nc2c1ncn2Cc1ccc(Cl)cc1` yielded an IC50 (Enterovirus [2]) of over 2.5 µM, an IC50 (Enterovirus [3]) of 3.1 µM and an Inhibition (Enterovirus [4]) of 32%. For the same compound, the IC50 (Enterovirus [5]) was 4.5 µM, the IC50 (Enterovirus [6]) was 3 µM and the Inhibition (Enterovirus [7]) was 42%. For the same compound, the IC50 (Enterovirus [8]) was 2.5 µM, the IC50 (Enterovirus [9]) was 2.1 µM and the IC50 (Enterovirus [10]) was over 2.5 µM. The IC50 (Enterovirus [11]) was over 5 µM, the Inhibition (Enterovirus [12]) was 12% and the Inhibition (Enterovirus [13]) was 31%. For the same compound, the IC50 (rhinovirus A1B [1]) was 0.12 µM, the Inhibition (Enterovirus [14]) was 35% and the IC50 (Enterovirus [15]) was 0.12 µM. It also gave an Inhibition (Enterovirus [16]) of 40%, an IC50 (Enterovirus [17]) of 5.2 µM and an IC50 (Enterovirus [18]) of 5.4 µM. For the same compound, the IC50 (Enterovirus [19]) was over 5 µM.

`CN(C)c1ncnc2c1ncn2Cc1cc(Cl)cc(Cl)c1` was tested, and the IC50 (rhinovirus A1B [1]) was 4.6 µM.

Work on `CC(C)c1ccc(Cn2cnc3c(N(C)C)nc(Cl)nc32)cc1` yielded an IC50 (Enterovirus [2]) of 6.1 µM, an IC50 (Enterovirus [3]) of 7 µM and an IC50 (Enterovirus [20]) of 4.3 µM. It also gave an IC50 (Enterovirus [5]) of 6 µM, an IC50 (Enterovirus [6]) of under 1 µM and an IC50 (Enterovirus [21]) of 5.8 µM. For the same compound, the IC50 (Enterovirus [22]) was 0.5 µM, the IC50 (Enterovirus [23]) was 5.9 µM and the IC50 (Enterovirus [8]) was 1.2 µM. The IC50 (Enterovirus [9]) was under 1 µM, the IC50 (Enterovirus [10]) was 8 µM and the IC50 (Enterovirus [11]) was 7 µM. It also gave an IC50 (Enterovirus [24]) of 4.5 µM, an IC50 (rhinovirus A1B [1]) of 0.07 µM and an IC50 (Enterovirus [15]) of 0.07 µM. The IC50 (Enterovirus [17]) was 8 µM, the IC50 (Enterovirus [25]) was 0.2 µM and the IC50 (Enterovirus [18]) was 3.4 µM. It also gave an IC50 (Enterovirus [26]) of 4 µM.

For `CN(C)c1nc(Cl)nc2c1ncn2Cc1cccc(OCc2ccccc2)c1`, the IC50 (rhinovirus A1B [27]) was “Toxic”.

In the case of `CN(C)c1ncnc2c1ncn2Cc1ccc(N)cc1`, the IC50 (rhinovirus A1B [28]) is reported as “Not Active”.

Work on `CN(C)c1ncnc2c1ncn2Cc1cccc(OCc2ccccc2)c1` yielded an IC50 (rhinovirus A1B [1]) of 13 µM.

In the case of `CN(C)c1ncnc2c1ncn2Cc1cccc(Br)c1`, the IC50 (rhinovirus A1B [1]) is reported as 14.4 µM.

With `CN(C)c1nc(Cl)nc2c1ncn2Cc1ccccc1` the IC50 (rhinovirus A1B [1]) was 0.82 µM.

For `CN(C)c1nc(Cl)nc2c1ncn2Cc1cccc(I)c1`, the IC50 (rhinovirus A1B [1]) was 0.36 µM.

`CN(C)c1ncnc2c1ncn2Cc1ccc(OCc2ccccc2)cc1` was tested, and the IC50 (rhinovirus A1B [28]) was “Not Active”.

`CN(C)c1ncnc2c1ncn2Cc1cccc(I)c1` was tested, and the IC50 (rhinovirus A1B [1]) was 6.7 µM.

For `CN(C)c1ncnc2c1ncn2Cc1ccc(C#N)cc1`, the IC50 (rhinovirus A1B [28]) was “Not Active”.

In the case of `Cc1ccc(Cn2cnc3c(N(C)C)ncnc32)cc1`, the IC50 (rhinovirus A1B [1]) is reported as 8.6 µM.

`COc1cccc(Cn2cnc3c(N(C)C)nc(Cl)nc32)c1` gave an IC50 (rhinovirus A1B [1]) of 2 µM.

In the case of `COc1ccc(Cn2cnc3c(N(C)C)nc(Cl)nc32)cc1`, the IC50 (rhinovirus A1B [1]) is reported as 0.7 µM.

Compound `CN(C)c1ncnc2c1ncn2Cc1cccc(C(F)(F)F)c1` has an IC50 (rhinovirus A1B [1]) of 19.6 µM.

`CN(C)c1nc(Cl)nc2c1ncn2Cc1ccc([N+](=O)[O-])cc1` showed an IC50 (rhinovirus A1B [1]) of 0.51 µM.

For `CN(C)c1nc(Cl)nc2c1ncn2Cc1ccc(C(C)(C)C)cc1`, the IC50 (rhinovirus A1B [1]) was 0.44 µM.

`CN(C)c1ncnc2c1ncn2Cc1ccc(Cl)c(Cl)c1` was tested, and the IC50 (rhinovirus A1B [1]) was 2.5 µM.

With `Cc1cccc(Cn2cnc3c(N(C)C)nc(Cl)nc32)c1` the IC50 (rhinovirus A1B [1]) was 0.6 µM.

In the case of `CN(C)c1ncnc2c1ncn2Cc1ccc(F)cc1`, the IC50 (rhinovirus A1B [28]) is reported as “Not Active”.

With `CN(C)c1ncnc2c1ncn2Cc1cccc([N+](=O)[O-])c1` the IC50 (rhinovirus A1B [28]) was “Not Active”.

`CN(C)c1nc(Cl)nc2c1ncn2Cc1ccc2ccccc2c1` gave an IC50 (rhinovirus A1B [1]) of 1.1 µM.

Compound `CN(C)c1ncnc2c1ncn2Cc1cccc(NC(=O)C(N)Cc2ccccc2)c1` (configuration not stated) has an IC50 (rhinovirus A1B [1]) of 17 µM.

For `CCc1ccc(Cn2cnc3c(N(C)C)nc(Cl)nc32)cc1`, the IC50 (Enterovirus [2]) was 4 µM, the IC50 (Enterovirus [3]) was 4 µM and the IC50 (Enterovirus [6]) was 0.5 µM. The IC50 (Enterovirus [21]) was 4.9 µM, the IC50 (Enterovirus [22]) was 0.3 µM and the Inhibition (Enterovirus [29]) was 42%. For the same compound, the Inhibition (Enterovirus [30]) was 30%, the IC50 (Enterovirus [23]) was 3.3 µM and the IC50 (Enterovirus [8]) was 2.8 µM. It also gave an IC50 (Enterovirus [9]) of 0.4 µM, an IC50 (Enterovirus [10]) of 4 µM and an IC50 (Enterovirus [11]) of 4.6 µM. It also gave an IC50 (Enterovirus [24]) of 3.9 µM, an IC50 (rhinovirus A1B [1]) of 0.08 µM and an IC50 (Enterovirus [15]) of 0.08 µM. The IC50 (Enterovirus [17]) was 5.6 µM, the IC50 (Enterovirus [25]) was 0.2 µM and the IC50 (Enterovirus [18]) was 7 µM. The IC50 (Enterovirus [19]) was 8 µM and the IC50 (Enterovirus [26]) was 3.5 µM.

In the case of `CN(C)c1nc(Cl)nc2c1ncn2Cc1cccc(Cl)c1`, the IC50 (rhinovirus A1B [1]) is reported as 0.59 µM.

For `CN(C)c1nc(Cl)nc2c1ncn2Cc1cccc(N)c1`, the IC50 (rhinovirus A1B [1]) was 13 µM.

With `CN(C)c1ncnc2c1ncn2Cc1cccc(C#N)c1` the IC50 (rhinovirus A1B [28]) was “Not Active”.

With `CN(C)c1nc(Cl)nc2c1ncn2Cc1ccc(Cl)c(Cl)c1` the IC50 (rhinovirus A1B [1]) was 0.32 µM.

`CN(C)c1ncnc2c1ncn2Cc1cccc(N)c1` gave an IC50 (rhinovirus A1B [1]) of 50 µM.

Compound `COc1ccc(Cn2cnc3c(N(C)C)ncnc32)cc1` has an IC50 (rhinovirus A1B [1]) of 38 µM.

`CN(C)c1ncnc2c1ncn2Cc1ccc(O)cc1` was tested, and the IC50 (rhinovirus A1B [1]) was 34 µM.

For `CN(C)c1ncnc2c1ncn2Cc1cccc(O)c1`, the IC50 (rhinovirus A1B [28]) was “Not Active”.

`Cc1cccc(Cn2cnc3c(N(C)C)ncnc32)c1` showed an IC50 (rhinovirus A1B [1]) of 32 µM.

For `CN(C)c1ncnc2c1ncn2Cc1cccc(F)c1`, the IC50 (rhinovirus A1B [1]) was 23 µM.

Work on `CN(C)c1ncnc2c1ncn2Cc1cccc(Cl)c1` yielded an IC50 (rhinovirus A1B [1]) of 30.5 µM.

With `CC(=O)Nc1ccc(Cn2cnc3c(N(C)C)ncnc32)cc1` the IC50 (rhinovirus A1B [28]) was “Not Active”.

`COc1cccc(Cn2cnc3c(N(C)C)ncnc32)c1` gave an IC50 (rhinovirus A1B [1]) of 50 µM.

With `CN(C)c1ncnc2c1ncn2Cc1ccccc1` the IC50 (rhinovirus A1B [1]) was 33 µM.

`Cc1ccc(Cn2cnc3c(N(C)C)nc(Cl)nc32)cc1` was tested, and the IC50 (Enterovirus [2]) was 4.6 µM, the IC50 (Enterovirus [3]) was 7.2 µM and the IC50 (Enterovirus [20]) was 4 µM. It also gave an IC50 (Enterovirus [5]) of 13 µM, an IC50 (Enterovirus [6]) of 0.12 µM and an IC50 (Enterovirus [21]) of 2.3 µM. It also gave an IC50 (Enterovirus [22]) of over 5 µM, an IC50 (Enterovirus [23]) of 7 µM and an IC50 (Enterovirus [8]) of 11 µM. It also gave an IC50 (Enterovirus [9]) of 2 µM, an IC50 (Enterovirus [11]) of 14 µM and an IC50 (Enterovirus [24]) of 3.5 µM. For the same compound, the IC50 (rhinovirus A1B [1]) was 0.08 µM, the IC50 (Enterovirus [15]) was 0.08 µM and the IC50 (Enterovirus [17]) was 6.2 µM. For the same compound, the IC50 (Enterovirus [25]) was 1 µM, the IC50 (Enterovirus [18]) was 5.4 µM and the IC50 (Enterovirus [19]) was 5.6 µM. It also gave an IC50 (Enterovirus [26]) of 1.6 µM.

`CN(C)c1ncnc2c1ncn2Cc1ccc([N+](=O)[O-])cc1` was tested, and the IC50 (rhinovirus A1B [28]) was “Not Active”.
